Source: ChEMBL document CHEMBL4689842, “EUbOPEN Chemogenomics Library wave 1” (2021)
“And” between values parts separate entries of the source, which are not always exact repeats. Equal values may be shown once.

Legend:
Type in all cases: toxicity, cell-based
[1] = test system: HEK-293T; assay: Incucyte cell viability with HEK293T; conditions: human, 10 µM, compound concentration 10 uM; also: filed as whole numbers so only -1 and 0 and 1 occur
[2] = test system: U2OS; assay: Multiplex assay against U2OS; conditions: human
Method in brief: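 Live cells were stained at seeding with Hoechst33342, BioTracker Green Microtubule Cytoskeleton Dye, MitoTracker Red and Annexin V Alexa Fluor 680, then imaged on a CQ1 microscope at 37°C and 5% CO2 after compound addition. CellPathfinder machine-learning gating split cells into Hoechst high-intensity objects or normal cells. Normal cells were split into healthy, pyknosed or fragmented nuclei, and pyknosed cells into mitotic or apoptotic. Tubulin, mitochondrial-mass and membrane-permeability phenotypes are per cents of healthy-nucleus cells.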

[3] = test system: U2OS; assay: Incucyte cell viability with U2OS; conditions: human, 10 µM, compound concentration 10 uM; also: filed as whole numbers so only -1 and 0 and 1 occur
[4] = 6 h, replicate number 1, timepoint 6 hours
[5] = 12 h, replicate number 1, timepoint 12 hours
[6] = 18 h, replicate number 1, timepoint 18 hours
[7] = 24 h, replicate number 1, timepoint 24 hours
[8] = 12 h, 1 µM, compound concentration 1 uM, replicate 1
[9] = 12 h, 1 µM, compound concentration 1 uM, replicate 2
[10] = 12 h, 10 µM, compound concentration 10 uM, replicate 1
[11] = 12 h, 10 µM, compound concentration 10 uM, replicate 2
[12] = 24 h, 1 µM, compound concentration 1 uM, replicate 1
[13] = 24 h, 1 µM, compound concentration 1 uM, replicate 2
[14] = 24 h, 10 µM, compound concentration 10 uM, replicate 1
[15] = 24 h, 10 µM, compound concentration 10 uM, replicate 2
[16] = 48 h, 10 µM, compound concentration 10 uM, replicate 1
[17] = 48 h, 10 µM, compound concentration 10 uM, replicate 2

For `c1ccc(-c2oc3ncnc(NC[C@@H]4CCCO4)c3c2-c2ccccc2)cc1`, the “Growth Rate” value [1, 4] was 0, the “Growth Rate” value [1, 5] was 0 and the “Growth Rate” value [1, 6] was 0. The “Growth Rate” value [1, 7] was 0, the “Population Apoptotic (%)” value [2, 8] was 68% and 50% and the “Population Fragmented Nuclei (%)” value [2, 8] was 4%. For the same compound, the “Population Healthy Nuclei (%)” value [2, 8] was 86% and 84%, the “Population Mitochondria Different-Phenotype (%)” value [2, 8] was 12% and 18% and the “Population Mitotic Cells (%)” value [2, 8] was 31% and 50%. For the same compound, the “Population Normal (%)” value [2, 8] was 98% and 95%, the “Population Pyknosed Nuclei (%)” value [2, 8] was 9% and 8% and the “Total Cell Count” value [2, 8] was 173 and 152. The “Population Apoptotic (%)” value [2, 9] was 66% and 25%, the “Population Fragmented Nuclei (%)” value [2, 9] was 6% and the “Population Healthy Nuclei (%)” value [2, 9] was 90%. The “Population Hoechst High Intensity Objects (%)” value [2, 9] was 10% and 18%, the “Population Mitochondria Different-Phenotype (%)” value [2, 9] was 17% and 35% and the “Population Mitotic Cells (%)” value [2, 9] was 33% and 75%. The “Population Normal (%)” value [2, 9] was 89% and 81%, the “Population Pyknosed Nuclei (%)” value [2, 9] was 7% and 4% and the “Total Cell Count” value [2, 9] was 137 and 107. The “Population Apoptotic (%)” value [2, 10] was 78%, the “Population Fragmented Nuclei (%)” value [2, 10] was 12% and the “Population Healthy Nuclei (%)” value [2, 10] was 64%. For the same compound, the “Population Hoechst High Intensity Objects (%)” value [2, 10] was 10%, the “Population Membrane Permeable-Phenotype (%)” value [2, 10] was 20% and the “Population Mitochondria Different-Phenotype (%)” value [2, 10] was 82%. The “Population Mitotic Cells (%)” value [2, 10] was 21%, the “Population Normal (%)” value [2, 10] was 89% and the “Population Pyknosed Nuclei (%)” value [2, 10] was 22%. For the same compound, the “Population Tubulin-Different-Phenotype (%)” value [2, 10] was 93%, the “Total Cell Count” value [2, 10] was 137 and the “Population Apoptotic (%)” value [2, 11] was 87%. The “Population Fragmented Nuclei (%)” value [2, 11] was 14%, the “Population Healthy Nuclei (%)” value [2, 11] was 71% and the “Population Hoechst High Intensity Objects (%)” value [2, 11] was 6%. The “Population Membrane Permeable-Phenotype (%)” value [2, 11] was 34%, the “Population Mitochondria Different-Phenotype (%)” value [2, 11] was 56% and the “Population Mitotic Cells (%)” value [2, 11] was 12%. For the same compound, the “Population Normal (%)” value [2, 11] was 93%, the “Population Pyknosed Nuclei (%)” value [2, 11] was 14% and the “Population Tubulin-Different-Phenotype (%)” value [2, 11] was 95%. The “Total Cell Count” value [2, 11] was 61, the “Population Apoptotic (%)” value [2, 12] was 59% and 70% and the “Population Fragmented Nuclei (%)” value [2, 12] was 6%. For the same compound, the “Population Healthy Nuclei (%)” value [2, 12] was 79% and 90%, the “Population Hoechst High Intensity Objects (%)” value [2, 12] was 2% and 3% and the “Population Mitochondria Different-Phenotype (%)” value [2, 12] was 26% and 22%. For the same compound, the “Population Mitotic Cells (%)” value [2, 12] was 40% and 30%, the “Population Normal (%)” value [2, 12] was 97% and 96% and the “Population Pyknosed Nuclei (%)” value [2, 12] was 13% and 5%. The “Population Tubulin-Different-Phenotype (%)” value [2, 12] was 83%, the “Total Cell Count” value [2, 12] was 198 and 202 and the “Population Fragmented Nuclei (%)” value [2, 13] was 4% and 8%. The “Population Healthy Nuclei (%)” value [2, 13] was 77% and 87%, the “Population Hoechst High Intensity Objects (%)” value [2, 13] was 6% and 8% and the “Population Mitochondria Different-Phenotype (%)” value [2, 13] was 19% and 29%. For the same compound, the “Population Normal (%)” value [2, 13] was 93% and 91%, the “Total Cell Count” value [2, 13] was 153 and 143 and the “Population Apoptotic (%)” value [2, 14] was 82%. The “Population Fragmented Nuclei (%)” value [2, 14] was 8%, the “Population Healthy Nuclei (%)” value [2, 14] was 68% and the “Population Hoechst High Intensity Objects (%)” value [2, 14] was 12%. For the same compound, the “Population Membrane Permeable-Phenotype (%)” value [2, 14] was 34%, the “Population Mitochondria Different-Phenotype (%)” value [2, 14] was 74% and the “Population Mitotic Cells (%)” value [2, 14] was 17%. For the same compound, the “Population Normal (%)” value [2, 14] was 87%, the “Population Pyknosed Nuclei (%)” value [2, 14] was 23% and the “Population Tubulin-Different-Phenotype (%)” value [2, 14] was 95%. The “Total Cell Count” value [2, 14] was 138, the “Population Apoptotic (%)” value [2, 15] was 100% and the “Population Fragmented Nuclei (%)” value [2, 15] was 14%. The “Population Hoechst High Intensity Objects (%)” value [2, 15] was 10%, the “Population Membrane Permeable-Phenotype (%)” value [2, 15] was 21% and the “Population Mitochondria Different-Phenotype (%)” value [2, 15] was 56%. For the same compound, the “Population Mitotic Cells (%)” value [2, 15] was 0%, the “Population Normal (%)” value [2, 15] was 90% and the “Population Pyknosed Nuclei (%)” value [2, 15] was 16%. The “Population Tubulin-Different-Phenotype (%)” value [2, 15] was 81%, the “Total Cell Count” value [2, 15] was 60 and the “Population Apoptotic (%)” value [2, 16] was 70%. For the same compound, the “Population Fragmented Nuclei (%)” value [2, 16] was 15%, the “Population Healthy Nuclei (%)” value [2, 16] was 57% and the “Population Hoechst High Intensity Objects (%)” value [2, 16] was 5%. The “Population Membrane Permeable-Phenotype (%)” value [2, 16] was 41%, the “Population Mitochondria Different-Phenotype (%)” value [2, 16] was 61% and the “Population Mitotic Cells (%)” value [2, 16] was 29%. For the same compound, the “Population Normal (%)” value [2, 16] was 94%, the “Population Pyknosed Nuclei (%)” value [2, 16] was 26% and the “Population Tubulin-Different-Phenotype (%)” value [2, 16] was 89%. The “Total Cell Count” value [2, 16] was 134, the “Population Apoptotic (%)” value [2, 17] was 77% and the “Population Fragmented Nuclei (%)” value [2, 17] was 12%. The “Population Healthy Nuclei (%)” value [2, 17] was 75%, the “Population Hoechst High Intensity Objects (%)” value [2, 17] was 10% and the “Population Membrane Permeable-Phenotype (%)” value [2, 17] was 62%. For the same compound, the “Population Mitochondria Different-Phenotype (%)” value [2, 17] was 27%, the “Population Mitotic Cells (%)” value [2, 17] was 22% and the “Population Normal (%)” value [2, 17] was 90%. For the same compound, the “Population Pyknosed Nuclei (%)” value [2, 17] was 12%, the “Population Tubulin-Different-Phenotype (%)” value [2, 17] was 72% and the “Total Cell Count” value [2, 17] was 80. The “Growth Rate” value ([3]; 0 h, replicate number 1, timepoint 0 hours) was 1, the “Growth Rate” value ([3]; 0 h, replicate number 2, timepoint 0 hours) was 0 and the “Growth Rate” value [3, 4] was 1. For the same compound, the “Growth Rate” value [3, 5] was 0, the “Growth Rate” value ([3]; 12 h, replicate number 2, timepoint 12 hours) was 1 and the “Growth Rate” value [3, 6] was 0. The “Growth Rate” value [3, 7] was 0 and the “Growth Rate” value ([3]; 24 h, replicate number 2, timepoint 24 hours) was 1.
